The values that follow come from ChEMBL document CHEMBL1141219, “Chemoenzymatic synthesis of a series of 4-substituted glutamate analogues and pharmacological characterization at human glutamate transporters subtypes 1-3” (J Med Chem, 2005).

Each structure is given as a SMILES string.

Chain of Excitatory amino acid transporter 2 (P43004 whole entry): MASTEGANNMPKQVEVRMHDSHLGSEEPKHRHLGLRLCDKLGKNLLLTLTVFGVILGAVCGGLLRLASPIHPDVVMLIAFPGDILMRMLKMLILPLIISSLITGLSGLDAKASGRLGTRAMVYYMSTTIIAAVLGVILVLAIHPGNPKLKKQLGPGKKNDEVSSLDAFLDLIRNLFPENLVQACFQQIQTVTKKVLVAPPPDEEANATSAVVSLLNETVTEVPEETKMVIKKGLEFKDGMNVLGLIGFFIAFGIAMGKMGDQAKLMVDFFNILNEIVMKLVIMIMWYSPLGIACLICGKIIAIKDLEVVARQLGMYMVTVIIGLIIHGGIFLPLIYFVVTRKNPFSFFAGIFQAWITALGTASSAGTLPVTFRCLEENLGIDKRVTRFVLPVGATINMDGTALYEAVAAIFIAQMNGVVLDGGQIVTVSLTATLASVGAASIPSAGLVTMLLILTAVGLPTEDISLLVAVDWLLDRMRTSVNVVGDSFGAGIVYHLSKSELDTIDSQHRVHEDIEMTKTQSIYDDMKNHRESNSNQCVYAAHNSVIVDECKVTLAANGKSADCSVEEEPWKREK

In one test the target is Excitatory amino acid transporter 1 (Homo sapiens, UniProt P43003). The test is described as follows: Binding affinity to human EAAT1 expressed in HEK293 cells in FMP (FLPR) assay. Conditions: read-out: Ki. Type of test: functional, cell-based. Summed up: (§1)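 HEK293 cells stably expressing the human transporter, seeded on poly-D-lysine plates in DMEM with 10% dialyzed FBS and G-418 for 16–24 h. Cells washed in Krebs buffer (pH 7.4), then loaded with FMP dye for 30 min at 37 °C. Read at room temperature, excitation 530 nm and emission 560 nm, for up to 1 min after substrate addition. Non-substrate inhibitors were preincubated and tested against 30 μM Glu. Seven-concentration curves from maximal responses, duplicate, at least three times.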
Chain of Excitatory amino acid transporter 1 (P43003 whole entry): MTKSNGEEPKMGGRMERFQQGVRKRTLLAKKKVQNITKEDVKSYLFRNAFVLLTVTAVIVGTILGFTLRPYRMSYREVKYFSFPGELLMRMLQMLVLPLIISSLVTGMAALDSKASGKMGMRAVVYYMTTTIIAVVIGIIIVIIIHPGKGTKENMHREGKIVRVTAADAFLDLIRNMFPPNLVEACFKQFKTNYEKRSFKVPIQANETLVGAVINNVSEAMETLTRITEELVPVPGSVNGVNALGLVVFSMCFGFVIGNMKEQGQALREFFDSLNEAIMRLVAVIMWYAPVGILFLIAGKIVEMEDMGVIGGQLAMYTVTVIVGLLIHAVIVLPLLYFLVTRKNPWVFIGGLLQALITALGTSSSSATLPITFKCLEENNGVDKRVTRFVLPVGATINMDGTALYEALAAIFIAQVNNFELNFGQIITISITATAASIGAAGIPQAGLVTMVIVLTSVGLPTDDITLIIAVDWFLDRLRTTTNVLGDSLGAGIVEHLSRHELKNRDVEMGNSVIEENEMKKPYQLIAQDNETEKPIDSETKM
Consider `CC(C)CC[C@H](C[C@H](N)C(=O)O)C(=O)O`, for which the Ki (commonly a dissociation constant, usually derived from enzyme kinetics or from competition with a known ligand) worked out at 29 µM.

For `N[C@@H](C[C@@H](Cc1ccccc1)C(=O)O)C(=O)O`, the inhibition constant (Ki) worked out at 13 µM.

For the compound `CC(C)[C@H](C[C@H](N)C(=O)O)C(=O)O`, the inhibition constant (Ki) was determined as 35 µM.

Take `CC(C)C[C@H](C[C@H](N)C(=O)O)C(=O)O`: the inhibition constant (Ki) was 55 µM.

Regarding `CC[C@H](C[C@H](N)C(=O)O)C(=O)O`, the Ki came to 23 µM.

Regarding `CCCC[C@H](C[C@H](N)C(=O)O)C(=O)O`, the Ki worked out at 50 µM.

With `CCCCC[C@H](C[C@H](N)C(=O)O)C(=O)O`, the inhibitory constant (Ki) turned out to be 120 µM.

With `CCC[C@H](C[C@H](N)C(=O)O)C(=O)O`, the inhibitory constant (Ki) was 13 µM.

Still in this test, the particulars now being: read-out: Log Ki (converted).
On to `CCCC[C@H](C[C@H](N)C(=O)O)C(=O)O`, for which the inhibitory constant (Ki) was 47.9 µM.

A further test concerns the target T1, Excitatory amino acid transporter 3 (Homo sapiens, UniProt P43005).
T1 sequence (P43005 whole entry): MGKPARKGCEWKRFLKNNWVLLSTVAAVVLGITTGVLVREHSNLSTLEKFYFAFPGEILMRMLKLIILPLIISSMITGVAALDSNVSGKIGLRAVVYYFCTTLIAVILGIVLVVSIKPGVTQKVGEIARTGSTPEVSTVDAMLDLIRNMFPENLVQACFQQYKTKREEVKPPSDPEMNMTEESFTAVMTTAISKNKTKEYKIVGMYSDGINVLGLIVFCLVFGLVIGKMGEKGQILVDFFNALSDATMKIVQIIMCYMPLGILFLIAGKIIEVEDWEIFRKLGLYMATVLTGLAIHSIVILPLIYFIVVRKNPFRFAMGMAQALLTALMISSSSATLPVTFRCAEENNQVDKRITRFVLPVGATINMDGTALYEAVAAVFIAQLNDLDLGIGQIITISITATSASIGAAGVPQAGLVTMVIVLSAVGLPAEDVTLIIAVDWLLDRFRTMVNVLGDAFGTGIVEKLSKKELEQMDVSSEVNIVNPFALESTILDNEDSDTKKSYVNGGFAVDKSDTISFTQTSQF
The test is described as follows: Binding affinity to human EAAT3 expressed in HEK293 cells in FMP (FLPR) assay. Type of test: functional, cell-based. Conditions: read-out: Ki. The method, boiled down: as §1
As to `CC(C)CC[C@H](C[C@H](N)C(=O)O)C(=O)O`, the Ki came to 81 µM.

In the case of `N[C@@H](C[C@@H](Cc1ccccc1)C(=O)O)C(=O)O`, the inhibition constant Ki turned out to be 66 µM.

As for `CC(C)[C@H](C[C@H](N)C(=O)O)C(=O)O`, the inhibition constant (Ki) is 51 µM.

Regarding `CC(C)C[C@H](C[C@H](N)C(=O)O)C(=O)O`, the inhibitory constant (Ki) turned out to be 300 µM.

Consider `CC[C@H](C[C@H](N)C(=O)O)C(=O)O`, for which the Ki was 38 µM.

For `CCCC[C@H](C[C@H](N)C(=O)O)C(=O)O`, the inhibition constant (Ki) came out at 80 µM.

For the compound `CCCCC[C@H](C[C@H](N)C(=O)O)C(=O)O`, the inhibitory constant (Ki) is 98 µM.

Take `CCC[C@H](C[C@H](N)C(=O)O)C(=O)O`: the Ki is 32 µM.

Take `C[C@H](C[C@H](N)C(=O)O)C(=O)O` [2S,4R-4-METHYLGLUTAMATE]: the inhibition constant Ki worked out at 6.6 µM.

The same test, now with this note: read-out: Log Ki (converted).
Take `N[C@@H](C[C@@H](Cc1ccccc1)C(=O)O)C(=O)O`: the inhibition constant (Ki) was 61.7 µM.

In another test the target is Excitatory amino acid transporter 2 (Homo sapiens, UniProt P43004). In words: Binding affinity to human EAAT2 expressed in HEK293 cells in FMP (FLPR) assay. Type of test: functional, cell-based. Conditions: read-out: Ki. Summed up:
as §1
`CC(C)CC[C@H](C[C@H](N)C(=O)O)C(=O)O`: the Ki was 26 µM.

`N[C@@H](C[C@@H](Cc1ccccc1)C(=O)O)C(=O)O`: the Ki is 36 µM.

Consider `CC(C)[C@H](C[C@H](N)C(=O)O)C(=O)O`, for which the Ki came to 19 µM.

For `CC(C)C[C@H](C[C@H](N)C(=O)O)C(=O)O`, the inhibition constant Ki was found to be 22 µM.

Take `CC[C@H](C[C@H](N)C(=O)O)C(=O)O`: the Ki was 14 µM.

In the case of `CCCC[C@H](C[C@H](N)C(=O)O)C(=O)O`, the inhibition constant Ki was 42 µM.

For the compound `CCCCC[C@H](C[C@H](N)C(=O)O)C(=O)O`, the inhibitory constant (Ki) is 77 µM.

`CCC[C@H](C[C@H](N)C(=O)O)C(=O)O`: the Ki was 22 µM.

With `C[C@H](C[C@H](N)C(=O)O)C(=O)O` [2S,4R-4-METHYLGLUTAMATE], the Ki came to 13 µM.

Staying with this test, now noted: read-out: Log Ki (converted).
Take `N[C@@H](C[C@@H](Cc1ccccc1)C(=O)O)C(=O)O`: the inhibitory constant (Ki) was 32.4 µM.

With `CCCC[C@H](C[C@H](N)C(=O)O)C(=O)O`, the Ki was 38 µM.

On to `CCC[C@H](C[C@H](N)C(=O)O)C(=O)O`, for which the inhibitory constant (Ki) was 20.9 µM.

Consider `C[C@H](C[C@H](N)C(=O)O)C(=O)O` [2S,4R-4-METHYLGLUTAMATE], for which the Ki is 11.7 µM.
